Tests used:
[1] = folding enthalpy; higher = less favourable; fluorescence melt of hairpins on a sequencing array, two-state fit; details: sodium 0.088 M
In short: (§1)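 In 50 mM Na-HEPES pH 8.0 containing 25 mM NaCl, hairpins from the library on a sequenced MiSeq flow cell were imaged for Cy3 fluorescence at 2.5 °C steps up to 60 °C, with Cy3 and quencher oligos annealed. After normalisation to pre-quench Cy3 and to control constructs, two-state fits with bootstrapping gave melting temperature and folding enthalpy. Four replicates were combined by inverse-variance weighting, and fitted temperatures were shifted up by 9.35 °C to match UV melts.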

[2] = melting temperature; fluorescence melt of hairpins on a sequencing array, two-state fit, raised by 9.35 °C to match UV melts; details: sodium 0.088 M
In short: as §1

Sequence	folding enthalpy [1]	Tm [2]
GCGCTCGAAAGAGGACGC ((((((....)))..)))	-23.7 kcal/mol	50 °C
GCGCTCGAAAGAGTCCGC ((((((....)))..)))	-24.3 kcal/mol	42.8 °C
GCGCTGCGAAAGCAATGC ((..(((....)))..))	-18 kcal/mol	47.8 °C
GCGCTGCGAAAGCATAGC ((..(((....)))..))	-22.7 kcal/mol	52.7 °C
GCGCTGCGAAAGCATGGC ((..(((....)))..))	-19.4 kcal/mol	43.6 °C
GCGCTGCGAAAGCATTGC ((..(((....)))..))	-17.2 kcal/mol	41.1 °C
GCGCTGCGAAAGCCTCGC (((..((....))..)))	-22 kcal/mol	47.6 °C
GCGCTGCGAAAGCGGAGC ((.(.((....)).).))	-21.4 kcal/mol	63.3 °C
GCGCTGCGAAAGCTGAGC ((.(.((....)).).))	-21.2 kcal/mol	57.6 °C
GCGCTGCGAAAGCTTCGC (((..((....))..)))	-20.6 kcal/mol	54.9 °C
GCGCTGTCGAAAGACCGC (((..(((....))))))	-22.8 kcal/mol	52.3 °C
GCGCTTCGAAAGAACGC (((.(((....))))))	-32.9 kcal/mol	53.1 °C
GCGGAAAACCGC ((((....))))	-16.3 kcal/mol	49.8 °C
GCGGAAGAAATTCCGC ((((((....))))))	-34.9 kcal/mol	61.8 °C
GCGGAAGCCCGC ((((....))))	-14 kcal/mol	57.3 °C
GCGGAAGGAAACTTTCGC (((.(((....))).)))	-36.1 kcal/mol	53 °C
GCGGAATGCCGC ((((....))))	-24.3 kcal/mol	53 °C
GCGGACATCCGC ((((....))))	-22.5 kcal/mol	56.5 °C
GCGGACCCGAAAGGGCGC (((..(((....))))))	-18 kcal/mol	59.5 °C
GCGGACGAAAGTCGACGC ((((((....)))..)))	-27.3 kcal/mol	54.8 °C
GCGGACGCGAAAGCGCGC (((..(((....))))))	-17.1 kcal/mol	62 °C
GCGGACGGAAACGTTCGC (((.(((....))).)))	-44.9 kcal/mol	64.2 °C
GCGGACTCGAAAGAGCGC (((..(((....))))))	-22.9 kcal/mol	51 °C
GCGGACTGCCGC ((((....))))	-24.5 kcal/mol	54.5 °C
GCGGAGAACCGC ((((....))))	-22.7 kcal/mol	51.1 °C

Sequence	folding enthalpy [1]	Tm [2]
GCGGAGACCGC ((((...))))	-24.4 kcal/mol	53.2 °C
GCGGAGCGAAAGCCCGGC ((.(.((....)).).))	-10.5 kcal/mol	53.5 °C
GCGGAGCGAAAGCTCGGC ((.((((....)))).))	-17.8 kcal/mol	65.1 °C
GCGGAGCGAAAGCTGTGC ((..(((....)))..))	-14.2 kcal/mol	51 °C
GCGGAGGCCCGC ((((....))))	-17.4 kcal/mol	53.8 °C
GCGGAGGGAAACCCCCAC (.((.((....)).)).)	-7.96 kcal/mol	22.4 °C
GCGGAGGGAAACCTCCAC (.(((((....))))).)	-15.4 kcal/mol	45.7 °C
GCGGAGGGAAACCTCTGC ((.((((....)))).))	-40.3 kcal/mol	58.2 °C
GCGGATATCCGC ((((....))))	-33.9 kcal/mol	56.7 °C
GCGGCAAACCGC ((((....))))	-27.8 kcal/mol	55.8 °C
GCGGCAACGAAAGTTCGC (((..(((....))))))	-21.3 kcal/mol	45.1 °C
GCGGCACACCGC ((((....))))	-25.5 kcal/mol	57.5 °C
GCGGCAGCCGC ((((...))))	-10.9 kcal/mol	61.7 °C
GCGGCATACCGC ((((....))))	-32 kcal/mol	58.3 °C
GCGGCATCCCGC ((((....))))	-20.7 kcal/mol	56.4 °C
GCGGCCCGCCGC ((((....))))	-16.9 kcal/mol	68.7 °C
GCGGCCGAAAGGCGTCGC ((((((....)))..)))	-17.4 kcal/mol	59.3 °C
GCGGCCGAAAGGCTACGC ((((((....)))..)))	-19.6 kcal/mol	61.1 °C
GCGGCCGAAAGGCTCCGC ((((((....)))..)))	-16.8 kcal/mol	53.8 °C
GCGGCCGCCCGC ((((....))))	-17.1 kcal/mol	63.2 °C
GCGGCGCGAAAGCACTGC ((.(.((....)).).))	-29 kcal/mol	54.6 °C
GCGGCGCGAAAGCAGCGC (((..((....))..)))	-27.4 kcal/mol	68.1 °C
GCGGCGCGAAAGCATCGC (((..((....))..)))	-22.6 kcal/mol	61.4 °C
GCGGCGCGAAAGCCCAGC ((.(.((....)).).))	-15.3 kcal/mol	53 °C
GCGGCGCGAAAGCGTGGC ((..(((....)))..))	-20.7 kcal/mol	62 °C

Sequence	folding enthalpy [1]	Tm [2]
GCGGCGCGAAAGCTACGC (((..((....))..)))	-28.9 kcal/mol	61.8 °C
GCGGCGCGAAAGCTCAGC ((.(.((....)).).))	-19.2 kcal/mol	56.7 °C
GCGGCGCGAAAGCTCTGC ((.(.((....)).).))	-22.9 kcal/mol	47.4 °C
GCGGCGGACCGC ((((....))))	-22.6 kcal/mol	54.9 °C
GCGGCGGCCGC ((((...))))	-22.6 kcal/mol	61.3 °C
GCGGCGTTCCGC ((((....))))	-14.8 kcal/mol	54.1 °C
GCGGCTCTCCGC ((((....))))	-26.3 kcal/mol	55.6 °C
GCGGCTGGAAACAGCTGC ((.((((....)))).))	-39.1 kcal/mol	63.6 °C
GCGGGAACCCGC ((((....))))	-26 kcal/mol	67.8 °C
GCGGGACCGAAAGGTCGC (((..(((....))))))	-11.5 kcal/mol	56.3 °C
GCGGGAGGAAACCCCCGC (((((.(....).)))))	-37.9 kcal/mol	60.2 °C
GCGGGAGGAAACTCCTGC ((.((((....)))).))	-39 kcal/mol	58.1 °C
GCGGGCGAAAGCCATCGC ((((((....)))..)))	-21.1 kcal/mol	52.8 °C
GCGGGCGAAAGCCTTCGC ((((((....)))..)))	-15.7 kcal/mol	50.1 °C
GCGGGCTCCGC ((((...))))	-21.6 kcal/mol	58.5 °C
GCGGGGCGAAAGCCTTGC ((..(((....)))..))	-18 kcal/mol	58.4 °C
GCGGGGCGAAAGCGCAGC ((.(.((....)).).))	-23.5 kcal/mol	59.5 °C
GCGGGGCGAAAGCTTCGC (((..((....))..)))	-35.3 kcal/mol	63 °C
GCGGGGCTCCGC ((((....))))	-26.7 kcal/mol	67.4 °C
GCGGGGGCGAAAGCCCGC (((..(((....))))))	-11.4 kcal/mol	65.1 °C
GCGGGGGGAAACCCTCGC (((.(((....))).)))	-38 kcal/mol	61.6 °C
GCGGGGGGCCGC ((((....))))	-13.5 kcal/mol	60.7 °C
GCGGGGTGCCGC ((((....))))	-26.3 kcal/mol	61.2 °C
GCGGGTGCGAAAGCACGC (((..(((....))))))	-10.3 kcal/mol	55.7 °C
GCGGTACGAAAGTACGC (((.(((....))))))	-26.4 kcal/mol	60.7 °C

Sequence	folding enthalpy [1]	Tm [2]
GCGGTACGCCGC ((((....))))	-13.5 kcal/mol	67 °C
GCGGTAGGAAACTACTGC ((.((((....)))).))	-34.8 kcal/mol	52.2 °C
GCGGTAGGCCGC ((((....))))	-17.4 kcal/mol	63.7 °C
GCGGTAGTCCGC ((((....))))	-21.9 kcal/mol	58.8 °C
GCGGTATTCCGC ((((....))))	-30.6 kcal/mol	56.4 °C
GCGGTCATCCGC ((((....))))	-26.7 kcal/mol	59.3 °C
GCGGTCCTCCGC ((((....))))	-28 kcal/mol	58.5 °C
GCGGTCGAAAGACAACGC ((((((....)))..)))	-27.7 kcal/mol	56.6 °C
GCGGTCGAAAGACACGC ((((((....))).)))	-27.4 kcal/mol	61.8 °C
GCGGTCGAAAGACTCCGC ((((((....)))..)))	-25.4 kcal/mol	50.7 °C
GCGGTCTGCCGC ((((....))))	-22.7 kcal/mol	62.1 °C
GCGGTGAACCGC ((((....))))	-30 kcal/mol	61.1 °C
GCGGTGCGAAAGCAGAGC ((..(((....)))..))	-33 kcal/mol	63.5 °C
GCGGTGCGAAAGCCTCGC (((..((....))..)))	-22.2 kcal/mol	59.1 °C
GCGGTGCGAAAGCGTCGC (((..((....))..)))	-32.6 kcal/mol	65.1 °C
GCGGTGCGAAAGCTGCGC (((..((....))..)))	-32.1 kcal/mol	64.2 °C
GCGGTGTCCCGC ((((....))))	-32.1 kcal/mol	56.5 °C
GCGGTGTCGAAAGACCGC (((..(((....))))))	-30.4 kcal/mol	58.9 °C
GCGGTTAGCCGC ((((....))))	-24.3 kcal/mol	62.4 °C
GCGGTTCCCCGC ((((....))))	-21 kcal/mol	60.8 °C
GCGGTTCTCCGC ((((....))))	-31.9 kcal/mol	58.3 °C
GCGGTTGGAAACAACCAC (.(((((....))))).)	-14.8 kcal/mol	44.8 °C
